Structures can show the parent of a compound that is named as a salt. Calls of active or inactive are those of the source. The calls are words filed in the database; no cut-off is given here.
Key:
[1] = target: T1, RAC-alpha serine/threonine-protein kinase (Homo sapiens, UniProt P31749); experiment: Inhibition of recombinant AKT1 using GSK3 as substrate assessed as inhibition of [33P]Phosphate incorporation into substrate at <10 uM after 80 mins by scintillation counting
Method in brief: (§1)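 Recombinant AKT1 was assayed radiometrically with [33P]-ATP (about 5×10^5 cpm/well) and GSK3(14-27) substrate at 2000 ng/50 µL. Buffer was 60 mM HEPES-NaOH pH 7.5 with 3 mM MgCl2 and 3 mM MnCl2, and compound was added in 10% DMSO. After 80 min at 30 °C the reaction was stopped with 2% phosphoric acid, washed with 0.9% NaCl and 33P incorporation counted by scintillation. Residual activity was set against no-enzyme and no-inhibitor controls.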

[2] = target: T2, Focal adhesion kinase 1 (Homo sapiens, UniProt Q05397); experiment: Inhibition of recombinant FAK using poly(Glu,Tyr)4 as substrate assessed as inhibition of [33P]Phosphate incorporation into substrate at <10 uM after 80 mins by scintillation counting
Method in brief: (§2)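 FAK and VEGF-R2 were each tested as recombinant kinase with poly(Glu,Tyr)4:1 substrate at 125 ng/50 µL and [33P]-ATP (about 5×10^5 cpm/well). Buffer was 60 mM HEPES-NaOH pH 7.5 with 3 mM MgCl2 and 3 mM MnCl2. Reactions ran 80 min at 30 °C and were quenched with 2% phosphoric acid and washed with 0.9% NaCl. Scintillation counts were normalised between no-enzyme and uninhibited controls.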

[3] = target: Hepatocyte growth factor receptor (Homo sapiens) (UniProt P08581); experiment: Inhibition of recombinant MET at <10 uM by radiometric kinase assay
Method in brief: (§3)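 Recombinant kinases were tested in a radiometric 33P-ATP assay in 60 mM HEPES-NaOH pH 7.5 with 3 mM MgCl2 and 3 mM MnCl2, with compound added in 10% DMSO. Incubation was 80 min at 30 °C, stopped with 2% phosphoric acid and washed. 33P incorporation was scintillation-counted, and activity was scaled between no-enzyme and no-inhibitor controls.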

[4] = target: Proto-oncogene tyrosine-protein kinase Src (Homo sapiens) (UniProt P12931); experiment: Inhibition of recombinant SRC at <10 uM by radiometric kinase assay; method in brief: as §3
[5] = target: T1, RAC-alpha serine/threonine-protein kinase; experiment: Inhibition of recombinant AKT1 using GSK3 as substrate assessed as inhibition of [33P]Phosphate incorporation into substrate after 80 mins by scintillation counting
Method in brief: as §1, with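 “scintillation.” for “scintillation. Residual activity was set against no-enzyme and no-inhibitor controls.”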

[6] = target: T3, Vascular endothelial growth factor receptor 2 (Homo sapiens, UniProt P35968); experiment: Inhibition of recombinant VEGFR2 using poly(Glu,Tyr)4 as substrate assessed as inhibition of [33P]Phosphate incorporation into substrate at <10 uM after 80 mins by scintillation counting; method in brief: as §2
T3 sequence (P35968 whole entry): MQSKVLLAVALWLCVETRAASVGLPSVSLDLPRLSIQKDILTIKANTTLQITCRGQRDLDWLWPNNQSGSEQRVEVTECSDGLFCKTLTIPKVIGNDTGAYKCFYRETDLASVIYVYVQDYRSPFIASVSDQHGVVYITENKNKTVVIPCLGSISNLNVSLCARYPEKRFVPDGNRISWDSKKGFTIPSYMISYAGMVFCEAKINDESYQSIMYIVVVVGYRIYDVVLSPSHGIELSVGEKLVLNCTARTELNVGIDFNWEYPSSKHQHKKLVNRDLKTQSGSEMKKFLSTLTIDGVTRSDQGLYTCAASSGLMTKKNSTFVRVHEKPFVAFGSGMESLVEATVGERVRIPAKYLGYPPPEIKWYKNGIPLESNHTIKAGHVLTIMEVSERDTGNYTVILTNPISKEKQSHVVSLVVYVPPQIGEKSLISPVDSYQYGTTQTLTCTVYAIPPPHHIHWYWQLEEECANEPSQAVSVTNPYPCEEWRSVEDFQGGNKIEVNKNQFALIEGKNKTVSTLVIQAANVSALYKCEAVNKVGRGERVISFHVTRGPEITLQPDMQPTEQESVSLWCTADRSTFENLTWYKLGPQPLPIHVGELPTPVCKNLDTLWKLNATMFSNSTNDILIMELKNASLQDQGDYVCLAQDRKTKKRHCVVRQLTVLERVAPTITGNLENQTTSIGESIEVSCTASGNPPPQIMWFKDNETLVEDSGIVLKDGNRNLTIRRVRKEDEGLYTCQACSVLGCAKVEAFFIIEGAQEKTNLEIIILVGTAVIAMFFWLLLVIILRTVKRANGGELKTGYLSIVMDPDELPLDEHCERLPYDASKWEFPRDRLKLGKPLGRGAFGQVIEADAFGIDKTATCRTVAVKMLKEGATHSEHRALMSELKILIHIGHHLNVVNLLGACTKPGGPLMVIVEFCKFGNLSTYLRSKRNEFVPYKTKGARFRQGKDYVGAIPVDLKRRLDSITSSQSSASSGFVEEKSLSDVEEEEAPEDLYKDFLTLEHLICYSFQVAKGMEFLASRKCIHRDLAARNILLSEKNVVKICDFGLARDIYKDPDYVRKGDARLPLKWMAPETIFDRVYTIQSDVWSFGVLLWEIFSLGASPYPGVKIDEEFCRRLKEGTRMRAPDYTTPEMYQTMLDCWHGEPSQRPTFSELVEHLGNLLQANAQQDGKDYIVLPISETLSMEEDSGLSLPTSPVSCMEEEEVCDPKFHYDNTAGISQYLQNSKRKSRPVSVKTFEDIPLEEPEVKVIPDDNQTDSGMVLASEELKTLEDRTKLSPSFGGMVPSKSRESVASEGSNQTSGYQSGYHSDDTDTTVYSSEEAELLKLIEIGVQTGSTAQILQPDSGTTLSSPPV

[7] = target: T3, Vascular endothelial growth factor receptor 2; experiment: Inhibition of recombinant VEGFR2 using poly(Glu,Tyr)4 as substrate assessed as inhibition of [33P]Phosphate incorporation into substrate after 80 mins by scintillation counting
[8] = target: Serine/threonine-protein kinase N1 (Homo sapiens) (UniProt Q16512); experiment: Inhibition of recombinant PRK1 at <10 uM by radiometric kinase assay; method in brief: as §3
[9] = target: Tyrosine-protein kinase receptor UFO (Homo sapiens) (UniProt P30530); experiment: Inhibition of recombinant AXL at <10 uM by radiometric kinase assay; method in brief: as §3
Sequence of Tyrosine-protein kinase receptor UFO (Homo sapiens) (P30530 whole entry): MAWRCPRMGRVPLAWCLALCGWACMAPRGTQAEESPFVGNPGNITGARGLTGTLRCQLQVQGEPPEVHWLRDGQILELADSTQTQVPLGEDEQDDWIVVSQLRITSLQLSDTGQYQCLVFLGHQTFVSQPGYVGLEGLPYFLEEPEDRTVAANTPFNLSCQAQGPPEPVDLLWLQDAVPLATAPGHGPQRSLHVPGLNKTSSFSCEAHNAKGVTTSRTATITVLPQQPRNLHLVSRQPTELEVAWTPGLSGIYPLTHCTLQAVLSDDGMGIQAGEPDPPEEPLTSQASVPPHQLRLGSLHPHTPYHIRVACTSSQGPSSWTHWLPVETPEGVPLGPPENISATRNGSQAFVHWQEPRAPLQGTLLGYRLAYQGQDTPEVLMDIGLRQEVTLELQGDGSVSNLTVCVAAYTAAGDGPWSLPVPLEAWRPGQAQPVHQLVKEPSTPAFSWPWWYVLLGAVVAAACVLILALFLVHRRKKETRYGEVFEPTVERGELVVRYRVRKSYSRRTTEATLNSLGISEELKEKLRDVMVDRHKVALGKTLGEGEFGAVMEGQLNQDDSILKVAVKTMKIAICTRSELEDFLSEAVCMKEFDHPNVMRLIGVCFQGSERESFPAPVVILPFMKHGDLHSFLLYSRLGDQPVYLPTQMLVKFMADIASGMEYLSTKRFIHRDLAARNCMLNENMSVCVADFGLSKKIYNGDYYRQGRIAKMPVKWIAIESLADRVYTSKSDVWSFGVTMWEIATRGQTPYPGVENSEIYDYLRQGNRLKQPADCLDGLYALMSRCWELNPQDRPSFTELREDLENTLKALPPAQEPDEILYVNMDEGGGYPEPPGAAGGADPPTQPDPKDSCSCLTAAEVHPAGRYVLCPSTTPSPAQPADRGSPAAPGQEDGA

[10] = target: T4, Aurora kinase B (Homo sapiens, UniProt Q96GD4); experiment: Inhibition of recombinant Aurora B using tetra(LRRWSLG) as substrate assessed as inhibition of [33P]Phosphate incorporation into substrate at <10 uM after 80 mins by scintillation counting
T4 sequence (Q96GD4 whole entry): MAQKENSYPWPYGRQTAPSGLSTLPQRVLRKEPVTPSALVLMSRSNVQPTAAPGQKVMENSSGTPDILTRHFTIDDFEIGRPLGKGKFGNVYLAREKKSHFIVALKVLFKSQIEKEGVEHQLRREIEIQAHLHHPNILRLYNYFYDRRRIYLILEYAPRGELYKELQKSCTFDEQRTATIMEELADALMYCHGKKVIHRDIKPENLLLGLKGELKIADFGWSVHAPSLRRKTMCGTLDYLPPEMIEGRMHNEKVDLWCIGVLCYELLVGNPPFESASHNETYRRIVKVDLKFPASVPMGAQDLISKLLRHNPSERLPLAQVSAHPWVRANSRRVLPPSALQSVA
Method in brief: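 Recombinant Aurora B was assayed with [33P]-ATP (about 5×10^5 cpm/well) and tetra(LRRWSLG) substrate at 500 ng/50 µL. Buffer was 60 mM HEPES-NaOH pH 7.5 with 3 mM MgCl2 and 3 mM MnCl2. Incubation ran 80 min at 30 °C and was stopped with 2% phosphoric acid, then washed with saline. Bound 33P was counted by scintillation, with activity normalised to no-enzyme (0%) and no-inhibitor (100%) controls.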

[11] = target: T5, Serine/threonine-protein kinase PLK1 (Homo sapiens, UniProt P53350); experiment: Inhibition of recombinant PLK1 using RBERCHKtide as substrate assessed as inhibition of [33P]Phosphate incorporation into substrate after 80 mins by scintillation counting
Method in brief: (§4)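 PLK1 (recombinant) was phosphorylating RBER-CHKtide at 2000 ng/50 µL with [33P]-ATP (about 5×10^5 cpm/well). Buffer was 60 mM HEPES-NaOH pH 7.5 with 3 mM MgCl2 and 3 mM MnCl2. After 80 min at 30 °C, 2% phosphoric acid stopped the reaction and wells were washed with saline. Incorporated 33P was counted, with residual activity relative to enzyme-free and inhibitor-free controls.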

[12] = target: T6, NUAK family SNF1-like kinase 1 (Homo sapiens) (UniProt O60285); experiment: Inhibition of recombinant ARK5 at <10 uM by radiometric kinase assay; method in brief: as §3
T6 sequence (whole entry): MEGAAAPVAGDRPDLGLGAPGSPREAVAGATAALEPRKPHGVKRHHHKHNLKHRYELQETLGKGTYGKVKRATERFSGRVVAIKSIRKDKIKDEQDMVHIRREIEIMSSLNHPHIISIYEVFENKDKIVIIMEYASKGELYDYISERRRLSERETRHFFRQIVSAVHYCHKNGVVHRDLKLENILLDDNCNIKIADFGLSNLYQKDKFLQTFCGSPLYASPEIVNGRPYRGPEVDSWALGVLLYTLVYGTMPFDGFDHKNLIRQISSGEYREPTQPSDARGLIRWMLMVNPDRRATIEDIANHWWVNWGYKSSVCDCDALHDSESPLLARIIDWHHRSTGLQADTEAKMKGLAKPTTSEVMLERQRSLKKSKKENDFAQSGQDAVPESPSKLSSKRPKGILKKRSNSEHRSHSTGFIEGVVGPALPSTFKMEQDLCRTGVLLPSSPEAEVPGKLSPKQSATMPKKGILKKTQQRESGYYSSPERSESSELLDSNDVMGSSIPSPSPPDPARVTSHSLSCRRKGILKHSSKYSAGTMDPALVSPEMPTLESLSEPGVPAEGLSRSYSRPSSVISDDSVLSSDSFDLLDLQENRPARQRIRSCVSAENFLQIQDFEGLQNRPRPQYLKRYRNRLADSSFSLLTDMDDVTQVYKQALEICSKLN

[13] = target: T2, Focal adhesion kinase 1; experiment: Inhibition of recombinant FAK using poly(Glu,Tyr)4 as substrate assessed as inhibition of [33P]Phosphate incorporation into substrate after 80 mins by scintillation counting
Target sequence in this assay (Q05397 whole entry): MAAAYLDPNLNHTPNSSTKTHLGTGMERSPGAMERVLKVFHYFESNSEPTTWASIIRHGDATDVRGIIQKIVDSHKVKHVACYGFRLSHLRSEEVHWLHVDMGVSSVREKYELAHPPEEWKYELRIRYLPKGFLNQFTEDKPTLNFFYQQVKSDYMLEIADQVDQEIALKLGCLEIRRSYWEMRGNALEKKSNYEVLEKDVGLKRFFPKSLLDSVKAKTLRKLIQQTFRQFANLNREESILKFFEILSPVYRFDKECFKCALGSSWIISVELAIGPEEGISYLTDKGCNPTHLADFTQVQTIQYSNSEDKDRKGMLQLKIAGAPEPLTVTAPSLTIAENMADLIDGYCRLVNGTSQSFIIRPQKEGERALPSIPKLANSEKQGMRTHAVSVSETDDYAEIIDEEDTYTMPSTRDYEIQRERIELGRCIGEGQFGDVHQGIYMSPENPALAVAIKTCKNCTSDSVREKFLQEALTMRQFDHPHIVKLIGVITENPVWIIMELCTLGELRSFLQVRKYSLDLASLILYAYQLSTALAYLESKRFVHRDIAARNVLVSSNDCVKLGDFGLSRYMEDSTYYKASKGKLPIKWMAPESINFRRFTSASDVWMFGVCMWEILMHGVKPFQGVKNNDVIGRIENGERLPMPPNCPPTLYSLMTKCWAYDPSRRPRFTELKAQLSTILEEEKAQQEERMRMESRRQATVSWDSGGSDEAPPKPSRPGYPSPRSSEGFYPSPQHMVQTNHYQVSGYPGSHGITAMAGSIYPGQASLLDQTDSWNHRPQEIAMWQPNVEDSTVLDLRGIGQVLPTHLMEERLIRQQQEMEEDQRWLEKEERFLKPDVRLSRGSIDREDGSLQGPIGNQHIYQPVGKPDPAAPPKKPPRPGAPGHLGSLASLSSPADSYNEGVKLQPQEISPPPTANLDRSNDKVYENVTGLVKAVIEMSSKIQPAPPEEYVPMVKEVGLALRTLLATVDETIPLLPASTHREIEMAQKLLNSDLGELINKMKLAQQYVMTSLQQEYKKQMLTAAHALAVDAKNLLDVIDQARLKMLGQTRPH

[14] = target: T4, Aurora kinase B; experiment: Inhibition of recombinant Aurora B using tetra(LRRWSLG) as substrate assessed as inhibition of [33P]Phosphate incorporation into substrate after 80 mins by scintillation counting
[15] = target: T5, Serine/threonine-protein kinase PLK1; experiment: Inhibition of recombinant PLK1 using RBERCHKtide as substrate assessed as inhibition of [33P]Phosphate incorporation into substrate at <10 uM after 80 mins by scintillation counting; method in brief: as §4
[16] = target: Insulin-like growth factor 1 receptor (Homo sapiens) (UniProt P08069); experiment: Inhibition of recombinant IGF1R at <10 uM by radiometric kinase assay; method in brief: as §3
Sequence of Insulin-like growth factor 1 receptor (Homo sapiens) (P08069 31-736 limits assumed): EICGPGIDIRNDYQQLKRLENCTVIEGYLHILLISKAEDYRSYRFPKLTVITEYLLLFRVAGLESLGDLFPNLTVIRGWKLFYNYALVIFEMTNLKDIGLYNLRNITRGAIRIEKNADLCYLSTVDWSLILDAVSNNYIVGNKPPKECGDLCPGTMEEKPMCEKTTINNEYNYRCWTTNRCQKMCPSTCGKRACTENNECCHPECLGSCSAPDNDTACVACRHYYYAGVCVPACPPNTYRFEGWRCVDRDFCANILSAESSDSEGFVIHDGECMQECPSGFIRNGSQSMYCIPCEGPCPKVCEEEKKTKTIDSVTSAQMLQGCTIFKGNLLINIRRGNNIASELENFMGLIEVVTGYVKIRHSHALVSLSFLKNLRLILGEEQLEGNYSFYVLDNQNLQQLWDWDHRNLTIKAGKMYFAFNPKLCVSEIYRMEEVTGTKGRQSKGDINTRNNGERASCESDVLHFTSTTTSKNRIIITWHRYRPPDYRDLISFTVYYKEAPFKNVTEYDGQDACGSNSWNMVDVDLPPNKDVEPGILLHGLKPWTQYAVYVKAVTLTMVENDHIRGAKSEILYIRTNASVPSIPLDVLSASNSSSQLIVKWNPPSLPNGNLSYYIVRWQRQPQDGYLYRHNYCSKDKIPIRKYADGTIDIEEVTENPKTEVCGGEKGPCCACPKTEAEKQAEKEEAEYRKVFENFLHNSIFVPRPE
Sequence of Insulin-like growth factor 1 receptor (Homo sapiens) (P08069 741-1367 limits assumed): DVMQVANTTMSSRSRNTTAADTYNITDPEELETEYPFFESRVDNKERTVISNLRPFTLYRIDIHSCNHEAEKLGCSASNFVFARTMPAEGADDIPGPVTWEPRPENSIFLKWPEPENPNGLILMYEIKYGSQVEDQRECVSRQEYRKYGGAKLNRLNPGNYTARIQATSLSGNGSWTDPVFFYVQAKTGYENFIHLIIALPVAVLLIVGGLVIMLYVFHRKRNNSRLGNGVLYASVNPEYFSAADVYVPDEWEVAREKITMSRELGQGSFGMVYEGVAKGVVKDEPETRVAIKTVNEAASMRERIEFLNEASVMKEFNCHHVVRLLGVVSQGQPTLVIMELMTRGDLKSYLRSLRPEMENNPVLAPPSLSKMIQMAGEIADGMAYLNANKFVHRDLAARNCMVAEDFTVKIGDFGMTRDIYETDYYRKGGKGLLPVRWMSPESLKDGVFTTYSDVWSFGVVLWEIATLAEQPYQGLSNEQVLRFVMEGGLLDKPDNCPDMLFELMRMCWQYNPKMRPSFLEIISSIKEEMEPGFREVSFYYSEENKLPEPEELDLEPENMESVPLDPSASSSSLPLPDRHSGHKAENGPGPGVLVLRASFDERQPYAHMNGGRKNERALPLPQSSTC

[17] = tested on: MCF7; experiment: Antiproliferative activity against human MCF7 cells after 48 hrs by SRB assay; type: functional; conditions: MCF7, 48 h
Method in brief: (§5)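 Run in the NCI screen of about 60 human tumour cell lines. Cells were exposed to compound for 48 h at five concentrations from 10^-8 to 10^-4 M, then fixed and stained for protein with sulforhodamine B. Absorbance was read at 515 nm. Percent growth was calculated from time-zero, untreated-control and treated readings, and replicate experiments were averaged.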

[18] = tested on: HT-29; experiment: Antiproliferative activity against human HT-29 cells after 48 hrs by SRB assay; type: functional; conditions: HT-29, 48 h; method in brief: as §5
[19] = tested on: SNB-19; experiment: Antiproliferative activity against human SNB19 cells after 48 hrs by SRB assay; type: functional; conditions: SNB-19, 48 h; method in brief: as §5
[20] = tested on: OVCAR-3; experiment: Antiproliferative activity against human OVCAR3 cells after 48 hrs by SRB assay; type: functional; conditions: OVCAR-3, 48 h; method in brief: as §5
[21] = tested on: MDA-MB-435; experiment: Antiproliferative activity against human MDA-MB-435 cells after 48 hrs by SRB assay; type: functional; conditions: MDA-MB-435, 48 h; method in brief: as §5
[22] = tested on: EKVX; experiment: Antiproliferative activity against human EKVX cells after 48 hrs by SRB assay; type: functional; method in brief: as §5
[23] = tested on: UACC-257; experiment: Antiproliferative activity against human UACC257 cells after 48 hrs by SRB assay; type: functional; conditions: UACC-257, 48 h; method in brief: as §5
[24] = tested on: SW-620; experiment: Antiproliferative activity against human SW620 cells after 48 hrs by SRB assay; type: functional; conditions: SW-620, 48 h; method in brief: as §5
[25] = tested on: TK-10; experiment: Antiproliferative activity against human TK10 cells after 48 hrs by SRB assay; type: functional; conditions: TK-10, 48 h; method in brief: as §5
[26] = tested on: CAKI-1; experiment: Antiproliferative activity against human CAKI-1 cells after 48 hrs by SRB assay; type: functional; conditions: CAKI-1, 48 h; method in brief: as §5

inhibition [1]	inhibition [2]	inhibition [3]	inhibition [4]	IC50 [5] [µM]	inhibition [6]	IC50 [7] [µM]	inhibition [8]	inhibition [9]	inhibition [10]	IC50 [11] [µM]	inhibition [12]	IC50 [13] [µM]	IC50 [14] [µM]	inhibition [15]	inhibition [16]	Compound	further results
inactive	inactive	inactive	inactive	> 100	inactive	> 100	inactive	inactive	inactive	> 100	inactive	> 100	> 100	inactive	inactive	CCOc1ccc(Nc2nccc(-c3nc4ccccc4n3C)n2)cc1	
				> 100		7.5				6		10.4	7			Cn1c(-c2ccnc(Nc3ccc(O)c(Cl)c3)n2)nc2ccccc21	
inactive	inactive	inactive	inactive	> 100	inactive	13.4	inactive	inactive	inactive	60	inactive	38	> 100	inactive	inactive	Cn1c(-c2ccnc(Nc3ccccc3)n2)nc2ccccc21	
				> 100		9.2				12		11.4	11.1			Cn1c(-c2ccnc(Nc3ccc(O)cc3)n2)nc2ccccc21	
inactive	inactive	inactive	inactive	> 100	inactive	69	inactive	inactive	inactive	> 100	inactive	24	> 100	inactive	inactive	Cn1c(-c2ccnc(Nc3ccc(N4CCOCC4)cc3)n2)nc2ccccc21	
inactive	inactive	inactive	inactive		inactive	25	inactive	inactive			inactive	58		inactive	inactive	Cc1ccc(Nc2nccc(-c3nc4ccccc4n3C)n2)cc1	
inactive	inactive	inactive	inactive		inactive	85	inactive	inactive			inactive	92		inactive	inactive	Cn1c(=O)c2ccc(-c3nc4ccccc4n3C)nc2n(C)c1=O	
inactive	inactive	inactive	inactive	41	inactive	38	inactive	inactive			inactive	69		inactive	inactive	Cn1c(-c2ccnc(Nc3ccc(Cl)cc3)n2)nc2ccccc21	
inactive	inactive	inactive	inactive	75	inactive	44	inactive	inactive	inactive	15	inactive	27	62	inactive	inactive	COc1ccc(Nc2nccc(-c3nc4ccccc4n3C)n2)cc1	
																CNC(=O)c1cc(Oc2ccc(NC(=O)Nc3ccc(Cl)c(C(F)(F)F)c3)cc2)ccn1 [SORAFENIB TOSYLATE]	GI50 [17]: 2.5 µM; GI50 [18]: 2.5 µM; GI50 [19]: 3.2 µM; GI50 [20]: 3.2 µM; GI50 [21]: 2 µM; GI50 [22]: 2.5 µM; GI50 [23]: 2 µM; GI50 [24]: 3.2 µM; GI50 [25]: 5 µM; GI50 [26]: 3.2 µM
				> 100		3.2				3.7		5.2	5.5			Cn1c(-c2ccnc(Nc3cccc(O)c3)n2)nc2ccccc21	

— ChEMBL document CHEMBL2034932, “2-Anilino-4-(benzimidazol-2-yl)pyrimidines--a multikinase inhibitor scaffold with antiproliferative activity toward cancer cell lines” (Eur J Med Chem, 2012)
